Data on 27 compounds can be found in ChEMBL document CHEMBL1127606, “HIV-1 reverse transcriptase inhibitor design using artificial neural networks” (1994).

Test [1] concerns the target Human immunodeficiency virus type 1 reverse transcriptase (Human immunodeficiency virus 1) (UniProt Q72547). Put plainly: Inhibition of HIV-1 reverse transcriptase; - = inactive.
The test system of test [2] is MT4. Kind of test: Content of viable cells at 10e-5 concentration of compound was tested on MT-4 cells infected by […]. The class given is functional, Homo sapiens. In short, it runs like this: (§1)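 Anti-HIV viable-cell assay: MT-4 lymphocytes infected with cell-free fluid from chronically HIV-1-infected H9/IIIB cultures at 0.05–0.1 log10 EPCD50 per cell. They were cultured 7 days with compound at 10^-4 or 10^-5 M. Viable cells were counted by 0.25% trypan blue exclusion and reported as % viable cells.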

The subject of test [3] is MT4. Put plainly: Cytotoxic concentration for 50% death of uninfected MT-4 cell culture.
For test [4], the system named is MT4. Put plainly: Number of infected cells at 10e-5 concentration of compound was tested on MT-4 cells infected by […]. It counts as functional, Homo sapiens. In short, it runs like this: (§2)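 Infected-cell count: HIV-1 (H9/IIIB-derived fluid, 0.05–0.1 log10 EPCD50 per cell) was used to infect MT-4 lymphocytes, which were then grown 7 days with compound at 10^-4 or 10^-5 M. Cells expressing viral antigens on their surface membranes were scored by indirect immunofluorescence with anti-HIV-1 antibodies, as % of cells.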

The subject of test [5] is MT4. Put plainly: Content of viable cells at 10e-4 concentration of compound was tested on MT-4 cells infected by […]. It counts as functional, Homo sapiens. In a few lines:
as §1

The subject of test [6] is MT4. Kind of test: RT activity in culture fluid at 10e-4 concentration of compound was tested on MT-4 cells infected by […]. It counts as cell-based. In a few lines:
(§3)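 RT assay: infected MT-4 cells (H9/IIIB-derived HIV-1, 0.05–0.1 log10 EPCD50 per cell) were cultured 7 days with compound at 10^-4 or 10^-5 M. Reverse transcriptase activity in the culture fluid was measured and expressed as % of untreated infected control.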

Test [7] deals with MT4. Put plainly: RT activity in culture fluid at 10e-5 concentration of compound was tested on MT-4 cells infected by […]. It counts as cell-based. In short, it runs like this:
as §3

The test system of test [8] is MT4. Kind of test: Antigen p24 content in culture fluid at 10e-5 concentration of compound was tested on MT-4 cells infected by […]. The class given is functional, Homo sapiens. In short, it runs like this:
(§4)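 p24 assay: MT-4 cultures were infected with HIV-1 from chronically infected H9/IIIB cultures (0.05–0.1 log10 EPCD50 per cell) and held 7 days with compound at 10^-4 or 10^-5 M. Virus production was measured as p24 antigen in culture fluid by immunoenzymatic assay, in ng/mL.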

In test [9] the test system is MT4. Put plainly: Number of infected cells at 10e-4 concentration of compound was tested on MT-4 cells infected by […]. The class given is functional, Homo sapiens. In short, it runs like this: as §2
The test system of test [10] is MT4. Put plainly: Antigen p24 content in culture fluid at 10e-4 concentration of compound was tested on MT-4 cells infected by […]. It counts as functional, Homo sapiens. In short, it runs like this: as §4
In test [11] the test system is MT4. Kind of test: Cytotoxic concentration for 50% death of MT-4 cell culture infected by HIV-1/ IIIB. The class given is functional, Homo sapiens.

Calls of active or inactive are those of the source. No cut-off for these calls is given here.

For the compound `CC(=O)N[C@@H]1C=C[C@H](n2cc(C)c(=O)[nH]c2=O)O[C@@H]1CO`, in test [1], the result was inactive.

For `CC(=O)N[C@@H]1C=C[C@@H](n2cc(C)c(=O)[nH]c2=O)OC1`, in [1], the result was inactive.

As for `CC(=O)O[C@H]1C=C[C@@H](n2cc(C)c(=O)[nH]c2=O)OC1`, the result in test [1] was inactive.

For the compound `Cc1cn([C@@H]2C=CC(O)CO2)c(=O)[nH]c1=O` (single isomer, unassigned), the result in [1] was inactive.

In the case of `Nc1nc(=O)n(C2OC(CO)CC2F)cc1F` (stereo unspecified), in [1], the outcome was inactive.

`Cc1cn([C@@H]2O[C@H](CO)[C@@H](N=[N+]=[N-])[C@H]2F)c(=O)[nH]c1=O`: the result in test [1] was inactive.

With `Cc1cn(C2C=C[C@@H](O)[C@@H](CO)O2)c(=O)[nH]c1=O` (single isomer, unassigned), in test [1], the result was inactive.

In the case of `Cc1cn([C@@H]2O[C@H](CO)C[C@H]2F)c(=O)[nH]c1=O`, the outcome in test [1] was inactive.

Take `Cc1cn([C@H]2C[C@H](N=[N+]=[N-])[C@@H](CO)O2)c(=O)[nH]c1=O` [ZIDOVUDINE]: the Viable cells in the test on MT4 [2] is recorded as 69.7%; with MT4 [5], 78.6%. This compound returned a CTC50 in the test with MT4 [3] of 0.0053 M. Besides, the figures for the “No. of infected cells” value in the test with MT4 [4] and with MT4 [9] were 2.1% and 2.9%, respectively. Further, the values for the RT activity with MT4 [6] and with MT4 [7] were 19.2% and 17%, respectively. The “Antigen p24 content” value with MT4 [8] came out at 0.68 ng/mL; in the test on MT4 [10] it was 0.82 ng/mL.

On to `COC1=NC(OC)=C([N+](=O)[O-])C(CC(C)=O)N1CC(O)CO` (stereo unspecified), for which the Viable cells in the test with MT4 [2] came out at 83.2%; in the test on MT4 [5], 85.1%. Besides, the CTC50 in the test on MT4 [3] came to 0.0466 M. Further, the “No. of infected cells” value in the test with MT4 [4] is 2.8%; in the test with MT4 [9], 3.6%. Besides, the results for the RT activity in the test on MT4 [6] and in the test on MT4 [7] were 20.9% and 18.7%, respectively. The “Antigen p24 content” value amounted to 0.77 ng/mL with MT4 [8] and 0.87 ng/mL in the test on MT4 [10].

In the case of `COC1=NC(CC(C)=O)N=C(OC)C1(CC(O)CO)[N+](=O)[O-]` (stereo unspecified), the Viable cells in the test with MT4 [2] turned out to be 52.1%; with MT4 [5], 37.3%. The compound also registered a CTC50 in the test on MT4 [3] of 0.058 M. Further, the “No. of infected cells” value was 12.6% in the test on MT4 [4] and 19.7% in the test with MT4 [9]. Moreover, the RT activity turned out to be 84.3% in the test on MT4 [6] and 82.5% with MT4 [7]. The “Antigen p24 content” value turned out to be 1.87 ng/mL in the test with MT4 [8] and 1.92 ng/mL in the test on MT4 [10].

On to `COC(=O)C(C)NP(=O)(OCC1OC(n2cc(C)c(=O)[nH]c2=O)CC1F)OCC(Cl)(Cl)Cl` (stereo unspecified), for which the outcome in test [1] was inactive.

Regarding `Cc1cn(C2C=C[C@H](O)[C@@H](CO)O2)c(=O)[nH]c1=O` (single isomer, unassigned), in test [1], the outcome was inactive.

With `O=c1ccn(C2OC(CO)C=C2F)c(=O)[nH]1` (stereo unspecified), the outcome in test [1] was inactive.

Regarding `O=c1ccn(C2OC(CO)C(F)C2F)c(=O)[nH]1` (stereo unspecified), the outcome in [1] was inactive.

Regarding `CCc1cc(CCN2C(=O)c3ccccc3C2=O)c(O)nc1C`, in test [1], the result was inactive.

Regarding `CC(=O)OC[C@H]1O[C@H](n2cc(C)c(=O)[nH]c2=O)C=C[C@@H]1OC(C)=O`, in test [1], the outcome was inactive.

Take `COC(=O)C(Cc1ccccc1)NP(=O)(NC(Cc1ccccc1)C(=O)OC)OCC1OC(n2cc(C)c(=O)[nH]c2=O)CC1F` (stereo unspecified): in test [1], the outcome was inactive.

For `Cc1cn([C@@H]2O[C@H](CO)C=C2F)c(=O)[nH]c1=O`, the outcome in test [1] was inactive.

As to `COC(=O)C(NP(=O)(OCC1OC(n2cc(C)c(=O)[nH]c2=O)CC1F)OCC(Cl)(Cl)Cl)C(C)C` (stereo unspecified), the outcome in [1] was inactive.

With `Cc1cn(C2C=C[C@@H](N=[N+]=[N-])CO2)c(=O)[nH]c1=O` (single isomer, unassigned), the outcome in [1] was inactive.

As to `CC(=O)O[C@H]1C=C[C@H](n2cc(C)c(=O)[nH]c2=O)O[C@@H]1CO`, in [1], the outcome was inactive.

For the compound `O=c1ccn(C2OC(CO)CC2F)c(=O)[nH]1` (stereo unspecified), in test [1], the result was inactive.

As to `CC(=O)N[C@@H]1C=C[C@@H](n2cc(C)c(=O)[nH]c2=O)O[C@@H]1CO`, in test [1], the result was inactive.

`Cc1cn([C@@H]2C=C[C@@H](N=[N+]=[N-])[C@@H](CO)O2)c(=O)[nH]c1=O`: the outcome in [1] was inactive.

As for `Cc1cn([C@H]2C=C[C@@H](N=[N+]=[N-])[C@@H](CO)O2)c(=O)[nH]c1=O`, the result in [1] was inactive.

Consider `COc1nc(CC(C)=O)nc(OC)c1CC(O)CO` (stereo unspecified), for which the CTC50 in the test on MT4 [11] was determined as 78 µM.
